High-throughput results: PubChem BioAssay, The Scripps Research Institute Molecular Screening Center
This is a sample that favours compounds with a hit; in the whole collection about 2.4% have one here.
NPY Y2 blocker: antagonists of human neuropeptide Y receptor Y2; P49146; NPY-Y2 expressing cells, antagonist mode; inhibition, % at 2.7 µM; 140,000 compounds, 0.99% hits; in the data active = inhibition above about 17%;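 also: 0% = vehicle with agonist challenge and 100% = reference antagonist with challenge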
Target sequence (P49146 whole entry, looked up): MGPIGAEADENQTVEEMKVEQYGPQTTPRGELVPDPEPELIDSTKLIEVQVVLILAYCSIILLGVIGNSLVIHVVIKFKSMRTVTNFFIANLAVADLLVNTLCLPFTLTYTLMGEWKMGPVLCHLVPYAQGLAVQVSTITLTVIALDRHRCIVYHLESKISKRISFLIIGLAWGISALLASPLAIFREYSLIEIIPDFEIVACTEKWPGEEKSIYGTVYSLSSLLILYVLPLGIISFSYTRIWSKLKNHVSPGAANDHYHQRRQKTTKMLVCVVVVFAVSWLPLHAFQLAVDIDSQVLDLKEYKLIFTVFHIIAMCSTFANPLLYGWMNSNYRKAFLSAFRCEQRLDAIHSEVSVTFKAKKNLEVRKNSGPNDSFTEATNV
S1P4 antagonist: human S1P4 receptor antagonism | inhibition, % at 4.98 µM | S1P4-expressing cells, antagonist mode, reporter read-out | 220,000 compounds, 0.26% hits | AID 1510; in the data active = inhibition above about 29%;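 also: 0% = wells stimulated with agonist and 100% = vehicle wells without agonist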
NPY-Y1 antag: NPY-Y1 (human) receptor antagonism | P25929 | HEK293-CNG Y1 cells, membrane potential fluorescence; NPY at EC95, then isoproterenol | inhibition, % at 3.6 µM | 200,000 compounds, 1% hits;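 active = inhibition above the campaign mean inhibition of all tested compounds plus 3 SD, cut at about 20% in these data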;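 also: 0% = DMSO wells given NPY plus isoproterenol and 100% = isoproterenol alone without NPY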
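Assay system: HEK293 cells with Y1 receptor plus CNG channel | Probe or stimulus: NPY (25 nM), isoproterenol (1 µM), Ro 20-1724 (25 µM) | Timing: Compound incubation 1 h at room temperature, readout 45 min post-stimulation | Measured by: Membrane-potential fluorescent dye readout | Benchmarks: High control isoproterenol alone, low control NPY with isoproterenol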
S1P4 ag: human S1P4 receptor agonism. activation, % at 4.98 µM. 220,000 compounds, 0.35% hits. S1P4-expressing cell line, agonist reporter assay. O95977; in the data active = activation above about 11%;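 also: 0% = DMSO vehicle and 100% = reference agonist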
NPY-Y2 PAM-ag: potentiators or agonists of human neuropeptide Y receptor Y2 | P49146 | cells expressing NPY-Y2, potentiator/agonist read-out | activation, % at 3.6 µM | 220,000 compounds, 0.45% hits; in the data active = activation above about 27%;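 also: cells stimulated with NPY near EC25 plus isoproterenol at EC100; 0% = vehicle plus submaximal agonist and 100% = vehicle plus saturating agonist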
NPY-Y1 PAM-ag: potentiators or agonists of human neuropeptide Y receptor Y1; activation, % at 3.6 µM; NPY-Y1 expressing cells, potentiator/agonist activation; 220,000 compounds, 0.37% hits; P25929; in the data active = activation above about 33%, passing the limit was not always enough;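 also: cells stimulated with NPY at EC10 then isoproterenol at EC100; 0% = low agonist plus stimulus and 100% = saturating agonist plus stimulus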
NPY-Y2 confirm: human NPY-Y2 potentiation or agonism, confirmation; cell-based NPY-Y2 potentiator/agonist assay; activation, % at 3.6 µM; shares compounds with NPY-Y2 PAM-ag; AID 1539; 450 compounds, 20% hits; in the data active = activation above about 33%
NPY-Y1 potentiator: counter-screen for NPY-Y2 potentiators or agonists: NPY-Y1 potentiators or agonists; shares compounds with NPY-Y2 PAM-ag; Y1 HEK293-CNG cells, membrane potential fluorescence; activation, % at 3.6 µM; 450 compounds, 20% hits; in the data active = activation above about 45%;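 also: cells stimulated with submaximal NPY then isoproterenol with phosphodiesterase inhibitor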
NPY-Y1 ag 2: activates human NPY-Y1, counter-screen for NPY-Y2 potentiators; shares compounds with NPY-Y2 PAM-ag; HEK293 Y1-CNGC, membrane potential fluorescence, agonism; activation, % at 3.6 µM; 450 compounds, 37% hits; AID 1702;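 active = activation above the mean of DMSO-only control wells plus 3 SD, cut at about 18% in these data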;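 also: cells stimulated with 1 µM isoproterenol plus the PDE inhibitor Ro 20-1724; 0% = isoproterenol with DMSO and no NPY and 100% = 40 nM NPY; Y1 agonists lower the membrane potential dye signal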
CNGC inhibitor: counter-screen for NPY-Y2 potentiators: inhibitors of CNG channel activity; shares compounds with NPY-Y2 PAM-ag; HEK293-CNG parental, isoproterenol cAMP, membrane potential fluorescence; inhibition, % at 3.6 µM; 450 compounds, 32% hits; AID 1703;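 active = inhibition above the control-well mean plus 3 SD of those wells, cut at about 22% in these data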;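 also: 0% = DMSO with isoproterenol and 100% = DMSO without isoproterenol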
Y2 agonist ctr: NPY-Y2 agonism, counter-screen for Y2 potentiators; AID 1710; 450 compounds, 56% hits; HEK293 Y2/CNGC cells, membrane potential fluorescence, agonist mode; activation, % at 3.6 µM; shares compounds with NPY-Y2 PAM-ag;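 active = activation above the mean of solvent-only control wells plus 3 SD, cut at about 10% in these data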;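 also: cells stimulated by isoproterenol with no NPY added so direct agonism is tested; 0% = DMSO with isoproterenol alone and 100% = NPY at EC100 plus isoproterenol; agonism lowers probe fluorescence through less cAMP and CNG channel opening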
Active calls of the source: *; x = no result shown.

SMILES | NPY Y2 blocker | S1P4 antagonist | NPY-Y1 antag | S1P4 ag | NPY-Y2 PAM-ag | NPY-Y1 PAM-ag | NPY-Y2 confirm | NPY-Y1 potentiator | NPY-Y1 ag 2 | CNGC inhibitor | Y2 agonist ctr
CC(=O)N(c1ccc(Cl)cc1)c1cn(C(C)=O)c2ccccc12 | x | -8.5 | 2.9 | 1.4 | 4.8 | 6.9 | x | x | x | x | x
CC(C)(C)C(=O)Nc1nc2cc3c(cc2s1)OCO3 | x | -13.6 | x | 0.6 | 20.1 | 27.2 | x | x | x | x | x
CCOn1c(=O)c(-c2cccs2)[n+]([O-])c2ccccc21 | 7.6 | -5.2 | 10.4 | -1.7 | -3.2 | -4.7 | x | x | x | x | x
CN1CCN(S(=O)(=O)c2ccc(Oc3ccc(F)c(Cl)c3)nc2)CC1 | x | -20.2 | 3.9 | 2.0 | 96.2* | 25.5 | -1.1 | -7.0 | -1.1 | -1.5 | -8.8
O=C(NCCCO)C(=O)NCc1ccncc1 | x | -15.7 | -2.0 | 1.0 | 3.3 | -2.0 | x | x | x | x | x
[O-]/[N+](=C\c1ccncc1)c1ccc(Br)cc1 | 2.1 | -6.2 | -5.1 | 1.6 | 57.2* | 41.1 | 12.9 | 20.4 | 20.0* | 1.4 | 7.3
CC(=O)N1CC(=O)N=C1SCC(=O)Nc1nc(C)c(-c2ccccc2)s1 | x | -11.4 | -6.4 | 0.6 | 36.6* | 36.2 | 24.6 | 34.5 | 40.6* | 39.9* | 28.5*
COc1ccc(-c2nc3cnccn3c2Nc2ccc(C)cc2)cc1 | 10.2 | 8.7 | 12.1 | -0.8 | 28.7* | -15.3 | 46.7* | 42.6 | 29.2* | 27.1* | 51.9*
CC(=O)c1cccc(NC(=O)C(C)N(C)CC(=O)Nc2ccc(Cl)cc2)c1 (configuration not stated) | x | 3.7 | x | -0.1 | -4.5 | 5.3 | x | x | x | x | x
CC1CCN(C(=S)c2ccc(N(C)C)cc2)CC1 | x | -7.4 | 4.8 | -0.2 | 3.4 | -1.2 | x | x | x | x | x
COc1ccc(CNC(=O)C(C)N2C(=O)COc3ccc(C)cc32)c(OC)c1 (configuration not stated) | x | -15.8 | x | -1.6 | -18.6 | -0.4 | x | x | x | x | x
N=C1CCC(=N)c2c1c(O)c1ccccc1c2O | x | -8.6 | x | -1.0 | 40.7* | 32.5 | 21.1 | 23.5 | 23.2* | 21.2 | 18.2*
O=C(NNc1cccc(Cl)c1)c1cccnc1Oc1ccccc1 | x | 15.7 | x | 1.3 | 4.2 | 7.0 | x | x | x | x | x
O=C1/C(=C/c2ccc(O)c(O)c2)SC(=S)N1Nc1ccccc1 | x | 1.8 | -9.1 | -0.3 | 39.3* | 30.5 | 34.3* | 41.0 | 24.6* | 17.7 | 28.3*
COc1cccc(CC2(CO)CCCN(Cc3cc4ccccc4[nH]3)C2)c1 (configuration not stated) | x | -17.6 | 3.1 | -0.5 | -17.1 | 4.4 | x | x | x | x | x
COc1ccc(COC(=O)c2ccc3c(=O)n4c(nc3c2)CCC4)cc1F | x | 6.3 | x | 0.0 | 58.9* | -21.6 | -4.3 | -5.3 | -10.3 | -3.0 | 10.3*
Cc1ccc(/C=N/NC(=O)CNC(=O)c2ccc(S(=O)(=O)N3CCCC3)cc2)o1 | x | 5.5 | -2.4 | 0.6 | 83.8* | 28.5 | -4.1 | -1.2 | -11.5 | 0.0 | -6.0
O=C(/C=C/c1cn(-c2ccccc2)nc1-c1cccnc1)N1CCCC1 | x | -11.8 | -1.7 | 0.9 | 27.8* | 19.8 | 11.9 | 21.6 | 11.9 | 4.4 | 14.9*
COC(=O)/C(=C\Nc1cccc(Cl)c1C)c1ncc(C(F)(F)F)cc1Cl | 4.1 | 11.7 | 7.3 | 0.7 | 57.5* | 3.0 | -11.0 | -16.1 | -21.7 | -19.8 | -14.2
